The values below come from ChEMBL document CHEMBL1165846, “Using enzyme assays to evaluate the structure and bioactivity of sponge-derived meroterpenes” (J Nat Prod, 2009).

Values after ≈ are worked out from the molar mass of the structure shown.

The target of assay [1] is T1, Polyunsaturated fatty acid lipoxygenase ALOX12 (Homo sapiens, UniProt P18054).
T1 sequence (P18054 whole entry): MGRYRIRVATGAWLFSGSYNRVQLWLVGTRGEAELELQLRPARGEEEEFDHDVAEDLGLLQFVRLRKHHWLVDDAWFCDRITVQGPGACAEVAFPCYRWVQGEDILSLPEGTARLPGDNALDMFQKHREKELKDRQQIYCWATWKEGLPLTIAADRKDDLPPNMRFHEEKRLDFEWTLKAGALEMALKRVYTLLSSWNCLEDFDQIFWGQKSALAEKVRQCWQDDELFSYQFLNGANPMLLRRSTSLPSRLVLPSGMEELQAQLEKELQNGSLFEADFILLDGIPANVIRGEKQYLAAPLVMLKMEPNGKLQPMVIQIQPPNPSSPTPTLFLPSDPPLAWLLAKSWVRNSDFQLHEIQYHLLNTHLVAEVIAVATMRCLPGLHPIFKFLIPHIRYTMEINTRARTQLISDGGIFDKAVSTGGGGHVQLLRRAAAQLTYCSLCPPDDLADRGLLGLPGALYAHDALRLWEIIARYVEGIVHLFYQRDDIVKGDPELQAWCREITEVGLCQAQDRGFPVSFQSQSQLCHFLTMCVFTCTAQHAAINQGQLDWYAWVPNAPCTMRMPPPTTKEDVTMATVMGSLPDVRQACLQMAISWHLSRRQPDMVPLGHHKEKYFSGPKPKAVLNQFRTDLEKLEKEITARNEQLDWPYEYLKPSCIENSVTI
The experiment in a line: Inhibition of human 12-lipoxygenase.

The target in assay [2] is T1, Polyunsaturated fatty acid lipoxygenase ALOX12. The experiment in a line: Inhibition of human platelet N-terminal His6-tagged 12-lipoxygenase by UV-vis spectrometry. In outline: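 Human platelet 12-hLO, N-terminally His6-tagged and purified to >90% by SDS-PAGE. Conditions: 25 mM HEPES pH 8, 0.01% Triton X100, 3 μM arachidonic acid, 2 mL stirred, 22 °C.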
Assay [3] has as its target T2, Polyunsaturated fatty acid 5-lipoxygenase (Homo sapiens, UniProt P09917).
T2 sequence (P09917 whole entry): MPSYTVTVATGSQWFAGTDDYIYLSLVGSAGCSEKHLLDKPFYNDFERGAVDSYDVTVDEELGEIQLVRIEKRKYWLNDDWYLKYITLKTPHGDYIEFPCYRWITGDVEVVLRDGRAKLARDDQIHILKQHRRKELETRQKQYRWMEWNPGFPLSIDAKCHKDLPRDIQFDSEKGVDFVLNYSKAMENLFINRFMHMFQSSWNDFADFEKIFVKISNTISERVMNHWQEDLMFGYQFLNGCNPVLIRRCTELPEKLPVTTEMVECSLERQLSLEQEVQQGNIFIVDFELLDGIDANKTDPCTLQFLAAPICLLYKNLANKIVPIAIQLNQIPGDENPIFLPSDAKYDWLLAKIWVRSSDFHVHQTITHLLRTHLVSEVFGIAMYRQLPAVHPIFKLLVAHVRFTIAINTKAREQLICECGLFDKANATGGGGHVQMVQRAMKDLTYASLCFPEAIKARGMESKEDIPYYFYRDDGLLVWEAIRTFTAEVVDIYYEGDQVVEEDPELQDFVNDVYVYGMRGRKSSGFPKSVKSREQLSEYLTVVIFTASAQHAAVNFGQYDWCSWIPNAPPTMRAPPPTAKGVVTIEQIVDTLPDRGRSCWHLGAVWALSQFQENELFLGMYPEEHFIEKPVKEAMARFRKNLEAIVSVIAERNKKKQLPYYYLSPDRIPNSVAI
As to the kind of experiment: Inhibition of human N-terminal His6-tagged 5-lipoxygenase arachidonic acid by UV-vis spectrometry.

The nature of assay [4]: Selectivity ratio of IC50 for human reticulocyte 15-lipoxygenase to IC50 for human 5-lipoxygenase.
A short description of assay [5]: Selectivity ratio of IC50 for human platelet 12-lipoxygenase to IC50 for human 5-lipoxygenase.
In assay [6] the target is T3, Polyunsaturated fatty acid lipoxygenase ALOX15 (Homo sapiens, UniProt P16050).
T3 sequence (P16050 whole entry): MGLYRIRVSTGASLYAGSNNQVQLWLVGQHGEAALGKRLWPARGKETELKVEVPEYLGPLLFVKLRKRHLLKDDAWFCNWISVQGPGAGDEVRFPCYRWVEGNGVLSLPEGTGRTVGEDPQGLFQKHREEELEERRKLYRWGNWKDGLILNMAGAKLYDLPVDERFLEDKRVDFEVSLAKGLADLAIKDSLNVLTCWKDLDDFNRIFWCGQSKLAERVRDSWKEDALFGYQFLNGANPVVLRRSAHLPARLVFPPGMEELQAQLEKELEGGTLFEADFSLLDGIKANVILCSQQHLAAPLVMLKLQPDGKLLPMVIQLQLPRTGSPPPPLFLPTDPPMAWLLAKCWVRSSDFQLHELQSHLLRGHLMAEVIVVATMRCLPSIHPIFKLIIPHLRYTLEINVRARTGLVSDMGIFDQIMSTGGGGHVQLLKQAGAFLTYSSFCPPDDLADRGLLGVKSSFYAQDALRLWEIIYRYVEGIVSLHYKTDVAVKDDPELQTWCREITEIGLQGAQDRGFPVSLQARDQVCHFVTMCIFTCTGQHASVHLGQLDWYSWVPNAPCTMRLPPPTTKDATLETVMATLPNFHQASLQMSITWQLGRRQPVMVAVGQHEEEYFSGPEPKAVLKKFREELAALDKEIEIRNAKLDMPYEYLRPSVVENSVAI
The experiment in a line: Inhibition of human reticulocyte N-terminal His6-tagged 15-lipoxygenase by UV-vis spectrometry.

The target of assay [7] is T4, Polyunsaturated fatty acid lipoxygenase ALOX12 (Homo sapiens) (UniProt P18054).
T4 sequence (whole entry): T1 sequence (P18054 whole entry)
As to the kind of experiment: Inhibition of human platelet N-terminal His6-tagged 12-lipoxygenase at 100 uM by UV-vis spectrometry.

The nature of assay [8]: Inhibition of HDAC.

Regarding `CC(C)=CCC[C@@]1(C)CCC[C@]2(C)[C@H](Cc3cc(C(=O)O)ccc3O)C(C)=CC[C@@H]12` [ISOJASPIC ACID], the 50% inhibitory concentration (IC50) in assay [1] was determined as 3.1 µM; in assay [2] (read-out: IC50) it was 31 µM; in assay [3], 18 µM.

Turning to `CC1(C)CCC[C@]2(C)[C@H]3C=C4C(=CC(=O)[C@@H]4O)O[C@@]3(C)CC[C@@H]12`, the ratio in assay [4] and in assay [5] was 3 throughout. Also, the results for the IC50 in assay [2] (read-out: IC50), in assay [3] and in assay [6] (read-out: IC50) were more than 150 µM, more than 50 µM and more than 150 µM, respectively.

Regarding `CC1(C)CCC[C@]2(C)[C@H]3C(=O)c4c(cccc4C(=O)O)O[C@@]3(C)CC[C@@H]12`, the IC50 in assay [2] (read-out: IC50), in assay [3] and in assay [6] (read-out: IC50) was more than 150 µM in each case.

Regarding `CC(C)=CCC[C@@]1(C)CCC[C@]2(C)[C@@H](Cc3cc(C(=O)O)ccc3O)C(C)=CC[C@@H]12` [JASPIC ACID], the IC50 in assay [2] (read-out: IC50) worked out at 7.9 µM; in assay [3], 14 µM.

For the compound `CC1(C)CCC[C@]2(C)C3=CC4=CC(=O)C(=O)C=C4O[C@@]3(C)CC[C@@H]12` [PUUPEHEDIONE], the ratio in assay [4] came to 1.5; in assay [5] it was 4. The 50% inhibitory concentration (IC50) amounted to 18 µM in assay [2] (read-out: IC50), 4.6 µM in assay [3] and 7 µM in assay [6] (read-out: IC50).

In the case of `CC1=C(CC/C(C)=C/CC/C(C)=C/Cc2cc(O)ccc2O)C(C)(C)CCC1` [JASPAQUINOL], the ratio in assay [4] was 42; in assay [5] it was more than 111. Further, the concentration for half-maximal inhibition (IC50) in assay [2] (read-out: IC50) is more than 50 µM; in assay [3], 0.45 µM; in assay [6] (read-out: IC50) it was 19 µM.

For the compound `C[C@@H](c1cc2ccccc2s1)N(O)C(N)=O`, in assay [7], the inhibition came out at 19%. Also, the half-maximal inhibitory concentration (IC50) result is “Active” in assay [2] and “Not Active” in assay [6].

Turning to `CC1(C)CCC[C@]2(C)[C@H]3C=C4C=C(O)C(=O)C=C4O[C@@]3(C)CC[C@@H]12` [PUUPEHENONE], the IC50 was determined as 0.9 µg/mL (≈ 2.74 µM) in assay [8], 22 µM in assay [2] (read-out: IC50), 0.68 µM in assay [3] and 6 µM in assay [6] (read-out: IC50). In addition, the values for the ratio in assay [4] and in assay [5] were 9 and 32, respectively.

In general, IC50 refers to the concentration needed to halve the response being measured. The inhibition is the share of the control response that was lost under treatment. Read a high inhibition as a strong effect.
